# Assay results: ChEMBL document CHEMBL4304819, “Natural product pectolinarigenin exhibits potent anti-metastatic activity in colorectal carcinoma cells in vitro and in vivo” (2019)
# The source made the active and inactive calls. No cut-off for these calls is given here.
# How the values were obtained:
# [1] = system: CT26; assay: Antitumor activity against mouse CT26 cells allografted in Balb/c mouse assessed as inhibition of Ki-67 positive cells in tumour tissue at 25 to 50 mg/kg, ip administered daily for 14 days starting from 6 days post implantation by immunohistochemical analysis; format: functional, organism-based
# In short: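 Female BALB/c mice (6–8 weeks) injected ip with 5 × 10^5 CT26 cells; from day 6, randomized (eight per group) to ip vehicle, 25 or 50 mg/kg once daily for 14 days. Abdominal circumference and body weight every 3 days; abdominal nodules counted by eye and weighed; spleens assessed; paraffin tumour sections immunostained (Ki-67, MMP-9, p-Stat3) with DAB detection.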
# [2] = system: CT26; assay: Antimetastatic activity against mouse CT26 cells allografted in Balb/c mouse assessed as increase in infiltration of CD8+ T cells in blood at 50 mg/kg, ip administered daily for 14 days starting from 6 days post implantation flow cytometric analysis (reference value: 1.35 %); format: functional
# [3] = system: HCT-116; assay: Induction of apoptosis in human HCT116 cells assessed as viable cells at 10 uM after 48 hrs by Annexin V-FITC/propidium iodide staining-based flow cytometric analysis (reference value: 86.7 %); format: functional; details: HCT-116, 48 h, read-out: Activity
# In short: (§1)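 Cells (1–2 × 10^5 per well) seeded in six-well plates 24 h, treated at 0–40 μM for 24 h or 48 h, harvested, washed twice in cold PBS, stained with Annexin V-FITC/PI and analysed by flow cytometry; early (Annexin V only) and late (Annexin V and PI) apoptotic fractions quantified; three experiments.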
# [4] = system: CT26; assay: Induction of apoptosis in mouse CT26 cells assessed as increase in cleaved caspase-3 expression after 48 hrs by Western blot analysis; format: functional, cell-based
# In short: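 CT26 cells exposed 48 h to PEC at 0, 10, 20 and 40 μM, washed twice in cold PBS, lysed in RIPA. Protein measured by Lowry and equalized, run on SDS-PAGE, blotted to PVDF. Blocked 1 h at 37 °C, primary antibodies (Bax, Bcl-2, pro-caspase-3, cleaved caspase-3) overnight at 4 °C, secondary 1 h, ECL detection, densitometry.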
# [5] = system: CT26; assay: Antiinvasive activity against mouse CT26 cells after 48 hrs by crystal violet staining based light microscopic analysis; format: functional, cell-based
# In short: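 Transwell membrane upper surface coated with Matrigel diluted 1:5 in serum-free medium. 5 × 10^4 cells in serum-free medium in upper part, 10% FBS medium below, treated with various concentrations for 48 h. Non-invading cells removed; underside cells fixed in methanol, stained with 0.5% crystal violet, counted by light microscopy; expressed as % inhibition versus untreated.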
# [6] = system: CT26; assay: Induction of apoptosis in mouse CT26 cells assessed as appearance of condensed nuclei up to 40 uM after 48 hrs by Hoechst 33258 staining-based fluorescent microscopic analysis; format: functional, cell-based
# In short: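 Cells (1–2 × 10^5 per well) plated on 18-mm coverslips in six-well plates for 24 h, treated at various concentrations for 48 h, washed with cold PBS, fixed 15 min in 4% paraformaldehyde, stained with Hoechst 33258 (5 μg/ml); condensed/fragmented nuclei scored by fluorescence microscopy (10×); stained positive cells, mean ± SD of three experiments.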
# [7] = system: HCT-116; assay: Antimetastatic activity against human HCT116 assessed as inhibition of MMP-9 expression after 48 hrs by Western blot analysis; format: functional, cell-based
# In short: (§2)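 Cells treated 48 h at 0, 10, 20 and 40 μM, washed in cold PBS, lysed in RIPA; protein equalized by Lowry assay, resolved by SDS-PAGE, transferred to PVDF, blocked 1 h at 37 °C, primary antibody overnight at 4 °C, secondary 1 h, ECL detection, densitometry. β-actin loading control.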
# [8] = system: HCT-116; assay: Inhibition of colony formation in human HCT116 cells assessed as reduction in size of colonies up to 40 uM incubated for 24 hrs supplemented with fresh medium containing compound every 3 days for 12 days by crystal violet staining-based microscopic analysis; format: functional, cell-based
# In short: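 400–800 cells per well seeded in 6-well plates; after 24 h, PEC (0–40 μM) added. Medium with or without compound replaced every three days for 12 days. Colonies washed in cold PBS, fixed in methanol, stained 15 min with 0.5% crystal violet and counted under a microscope. Mean ± SD of three experiments.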
# [9] = molecular target: Signal transducer and activator of transcription 3 (Homo sapiens) (UniProt P40763); assay: Inhibition of STAT3 phosphorylation in human HCT116 cells after 48 hrs by Western blot analysis; format: cell-based
# In short: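 HCT116 cells treated 48 h with PEC at 0, 10, 20 and 40 μM, lysed in RIPA. Equal protein by Lowry, SDS-PAGE, PVDF transfer. Block 1 h at 37 °C, anti-Stat3 and anti-p-Stat3 Tyr705 overnight at 4 °C, secondary 1 h, ECL. β-actin loading control; bands quantified by densitometry.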
# [10] = system: CT26; assay: Induction of apoptosis in mouse CT26 cells assessed as decrease in Bcl-2 protein expression up to 40 uM after 48 hrs by Western blot analysis; format: functional, cell-based; in short: as §2
# [11] = system: CT26; assay: Antimetastatic activity against mouse CT26 cells allografted in Balb/c mouse assessed as decrease in CD11b-positive/Gr1-positive myeloid cells level in tumour at 50 mg/kg, ip administered daily for 14 days starting from 6 days post implantation flow cytometric analysis (reference value: 10 %); format: functional; design: scale not given: the % may be the effect or the level left
# [12] = system: CT26; assay: Antimetastatic activity against mouse CT26 cells allografted in ip dosed Balb/c mouse assessed as decrease in CD11b-positive/Gr1-positive myeloid cells level in peripheral blood administered daily for 14 days starting from 6 days post implantation by flow cytometric analysis; format: functional, organism-based
# [13] = system: HCT-116; assay: Induction of apoptosis in human HCT116 cells assessed as necrotic cells at 20 uM after 48 hrs by Annexin V-FITC/propidium iodide staining-based flow cytometric analysis (reference value: 8.24 %); format: functional; in short: as §1
# [14] = system: HCT-116; assay: Induction of apoptosis in human HCT116 cells assessed as early apoptotic cells at 20 uM after 48 hrs by Annexin V-FITC/propidium iodide staining-based flow cytometric analysis (reference value: 1.23 %); format: functional; in short: as §1
# [15] = system: HCT-116; assay: Induction of apoptosis in human HCT116 cells assessed as necrotic cells at 10 uM after 48 hrs by Annexin V-FITC/propidium iodide staining-based flow cytometric analysis (reference value: 8.24 %); format: functional; in short: as §1
# [16] = system: CT26; assay: Induction of apoptosis in mouse CT26 cells assessed as late apoptotic cells at 40 uM after 48 hrs by Annexin V-FITC/propidium iodide staining-based flow cytometric analysis (reference value: 6.49 %); format: functional
# In short: (§3)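 CT26 cells seeded at 1–2 × 10^5 per well in six-well plates for 24 h, then exposed to PEC (0–40 μM) for 24 or 48 h. Cells harvested, washed twice in cold PBS, stained with Annexin V-FITC/PI and read by flow cytometry. Early apoptotic = Annexin V+ only; late apoptotic = Annexin V+/PI+. Mean ± SD of three experiments.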
# [17] = system: CT26; assay: Induction of apoptosis in mouse CT26 cells assessed as viable cells at 10 uM after 48 hrs by Annexin V-FITC/propidium iodide staining-based flow cytometric analysis (reference value: 88.9 %); format: functional; details: CT26, 48 h, read-out: Activity; in short: as §3
# Chain of Signal transducer and activator of transcription 3 (Homo sapiens) (P40763 whole entry): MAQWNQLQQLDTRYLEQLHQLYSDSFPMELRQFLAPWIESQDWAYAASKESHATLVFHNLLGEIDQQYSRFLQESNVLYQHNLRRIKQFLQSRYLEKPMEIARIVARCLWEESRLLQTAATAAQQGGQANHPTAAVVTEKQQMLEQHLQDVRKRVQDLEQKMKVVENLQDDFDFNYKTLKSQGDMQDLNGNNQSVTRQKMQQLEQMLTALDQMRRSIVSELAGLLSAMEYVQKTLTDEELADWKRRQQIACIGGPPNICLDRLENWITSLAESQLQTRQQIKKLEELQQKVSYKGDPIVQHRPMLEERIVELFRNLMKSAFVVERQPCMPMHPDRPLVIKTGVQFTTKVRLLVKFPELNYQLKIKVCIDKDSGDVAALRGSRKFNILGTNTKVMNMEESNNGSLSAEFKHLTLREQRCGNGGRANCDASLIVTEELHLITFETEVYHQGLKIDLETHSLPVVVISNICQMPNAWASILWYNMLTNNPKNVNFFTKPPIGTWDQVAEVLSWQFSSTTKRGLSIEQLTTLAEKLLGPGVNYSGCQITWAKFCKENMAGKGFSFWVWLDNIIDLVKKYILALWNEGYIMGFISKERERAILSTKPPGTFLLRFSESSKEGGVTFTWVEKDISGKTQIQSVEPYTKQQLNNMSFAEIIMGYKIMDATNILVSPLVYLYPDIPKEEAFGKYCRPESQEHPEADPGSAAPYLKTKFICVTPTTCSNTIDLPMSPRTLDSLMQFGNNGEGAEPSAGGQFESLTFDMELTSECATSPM
smiles,measurement,setting,value
COc1ccc(-c2cc(=O)c3c(O)c(OC)c(O)cc3o2)cc1 [PECTOLINARIGENIN],inhibition,[1],Active
same,Activity,[2],4.17%
same,viability at 10 µM,[3],85.1%
same,Activity,[4],Dose-dependent effect
same,inhibition,[5],Dose-dependent effect
same,Activity,[6],Active
same,inhibition,[7],Dose-dependent effect
same,inhibition,[8],Active
same,inhibition,[9],Dose-dependent effect
same,Activity,[10],Active
same,Activity,[11],6.47%
same,Activity,[12],Dose-dependent effect
same,Activity,[13],4.55%
same,Activity,[14],8.86%
same,Activity,[15],3.98%
same,Activity,[16],13.4%
same,viability at 10 µM,[17],77.1%
